Measured values taken from ChEMBL document CHEMBL1177725, “6-(3,4-dichlorophenyl)-1-[(methyloxy)methyl]-3-azabicyclo[4.1.0]heptane: a new potent and selective triple reuptake inhibitor” (J Med Chem, 2010).

Key:
[1] = test system: Rattus norvegicus; experiment: Ex vivo SERT occupancy in Sprague-Dawley rat substantia nigra at 10 mg/kg, po […] by autoradiography; assay type: functional
[2] = Blood clearance in rat; assay type: ADME, organism-based
[3] = Half life in rat; assay type: ADME, organism-based; conditions: in vivo
[4] = target: Sodium-dependent serotonin transporter (Mus musculus, UniProt Q60857); experiment: Displacement of [3H]-citalopram from SERT in mouse cortex after 2 hrs by liquid scintillation counting
In short: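 Mouse cortex membranes (7 μg protein/well) were incubated 2 h at room temperature with [³H]citalopram, added at 0.25 nM. Test compound came from a 100× DMSO solution. Nonspecific binding was defined with 10 μM fluoxetine (final). Bound ligand was collected by filtration on PEI-presoaked GF/B filters, washed with ice-cold 0.9% NaCl and scintillation counted. A four-parameter logistic fit gave pIC50, converted to pKi by Cheng-Prusoff.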

[5] = target: Cytochrome P450 2C9 (Homo sapiens, UniProt P11712); experiment: Inhibition of human CYP2C9 after 10 mins; assay type: ADME
In short: (§1)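 Recombinant human CYP bactosomes (0.1 mg/mL) were pre-incubated 10 min at 37 °C in 50 mM phosphate pH 7.4 with compound (0.1–10 μM) and a fluorogenic substrate. Substrates: ethoxyresorufin 0.5 μM (1A2), FCA 50 μM (2C9), BMC 10 μM (2C19), MMC 10 μM (2D6), DEF 1 μM or 7-BQ 25 μM (3A4). Adding an NADPH-regenerating system started the reaction, and metabolite fluorescence was read over 10 min. The IC50 came from rate as percent of control; miconazole served as positive control, with triplicates.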

[6] = target: T1, Sodium-dependent serotonin transporter (Homo sapiens, UniProt P31645); experiment: Displacement of [3H]citalopram from human recombinant SERT by SPA
In short: (§2)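 SPA binding on BacMam-expressed human transporter membranes (SERT 6, NET 40, DAT 20 μg/mL) with SPA beads (1 mg/mL SERT; 2 mg/mL NET, DAT), 0.02% Pluronic F-127. Radioligands: 3 nM [3H]citalopram (SERT), 10 nM [3H]nisoxetine (NET), 10 nM [3H]WIN-35,428 (DAT). Buffer 20 mM HEPES, 145 mM NaCl, 5 mM KCl, pH 7.4; overnight, room temperature; imager read; four-parameter fit, Cheng-Prusoff pKi.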

[7] = test system: Rattus norvegicus; experiment: Ex vivo SERT occupancy in Sprague-Dawley rat striatum at 10 mg/kg, po […] by autoradiography; assay type: functional
[8] = test system: Rattus norvegicus; experiment: Ex vivo SERT occupancy in Sprague-Dawley rat cortex at 10 mg/kg, po after 1 hr by autoradiography; assay type: functional
In short: (§3)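 Oral dosing in rats. SERT occupancy was taken from [3H]citalopram binding to brain cortex prepared 1 h after administration.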

[9] = target: Sodium-dependent dopamine transporter (Rattus norvegicus, UniProt P23977); experiment: Displacement of [3H]WIN-35428 from DAT in rat striatum after 2 hrs by liquid scintillation counting
[10] = Ratio of drug level in brain to blood in rat; assay type: ADME, tissue-based
[11] = test system: Rattus norvegicus; experiment: Ex vivo SERT occupancy in Sprague-Dawley rat cortex at 0.03 mg/kg, po after 1 hr by autoradiography; assay type: functional; in short: as §3
[12] = test system: Rattus norvegicus; experiment: Ex vivo SERT occupancy in Sprague-Dawley rat dorsal raphe at 10 mg/kg, po […] by autoradiography; assay type: functional
[13] = test system: Rattus norvegicus; experiment: Ex vivo SERT occupancy in Sprague-Dawley rat cortex at 1 mg/kg, po after 1 hr by autoradiography; assay type: functional; in short: as §3
[14] = target: T1, Sodium-dependent serotonin transporter; experiment: Displacement of [N-methyl-3H]citalopram from human recombinant SERT expressed in pig LLCPK cells after 2 hrs by liquid scintillation counting; assay type: cell-based
[15] = target: T1, Sodium-dependent serotonin transporter; experiment: Inhibition of [3H]serotonin reuptake at human SERT expressed in pig LLCPK cells after 1 hr; assay type: cell-based
In short: (§4)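 Uptake SPA on stably transfected LLCPK cells with SPA beads (1.5 mg/mL SERT, NET; 2 mg/mL DAT) and 0.02% Pluronic F-127 in 20 mM HEPES, 145 mM NaCl, 5 mM KCl, pH 7.4. Cells/well: SERT 25 000, NET 50 000, DAT 75 000. Started by adding 35 nM [3H]serotonin, 45 nM [3H]noradrenalin or 75 nM [3H]dopamine (solutions added); 1 h, room temperature; four-parameter fit; n = 3.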

[16] = target: Transporter (Rattus norvegicus, UniProt Q63380); experiment: Displacement of [3H]nisoxetine from NET in rat hippocampus after 2 hrs by liquid scintillation counting; assay type: tissue-based
In short: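 Rat hippocampus membranes (40 μg protein/well), competition filtration binding run as for human recombinant NET: 1.5 nM [3H]nisoxetine, test compound added from 100x DMSO solution, 10 μM desipramine for nonspecific binding. Incubated for 2 h at room temperature, filtered on PEI-presoaked GF/B, and washed with ice-cold 0.9% NaCl. Read by scintillation counting; four-parameter logistic pIC50 converted to pKi by Cheng-Prusoff.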

[17] = target: Sodium-dependent dopamine transporter (Mus musculus, UniProt Q61327); experiment: Displacement of [3H]WIN-35428 from DAT in mouse brain; assay type: tissue-based
[18] = Oral bioavailability in rat; assay type: ADME, organism-based; conditions: in vivo
[19] = test system: Rattus norvegicus; experiment: Ex vivo SERT occupancy in Sprague-Dawley rat cortex at 0.1 mg/kg, po after 1 hr by autoradiography; assay type: functional
[20] = target: T2, Sodium-dependent noradrenaline transporter (Homo sapiens, UniProt P23975); experiment: Displacement of [3H]nisoxetine from human recombinant NET by SPA; in short: as §2
[21] = test system: Rattus norvegicus; experiment: Ex vivo SERT occupancy in Sprague-Dawley rat cortex at 0.3 mg/kg, po after 1 hr by autoradiography; assay type: functional; in short: as §3
[22] = target: Cytochrome P450 2D6 (Homo sapiens, UniProt P10635); experiment: Inhibition of human CYP2D6 after 10 mins; assay type: ADME; in short: as §1
[23] = Volume of distribution in rat; assay type: ADME, organism-based; conditions: in vivo
[24] = target: Cytochrome P450 3A4 (Homo sapiens, UniProt P08684); experiment: Inhibition of human CYP3A4 after 10 mins; assay type: ADME; in short: as §1
[25] = target: T3, Cytochrome P450 1A2 (Homo sapiens, UniProt P05177); experiment: Inhibition of human CYP1A2 after 10 mins; assay type: ADME; in short: as §1
T3 sequence (P05177 whole entry): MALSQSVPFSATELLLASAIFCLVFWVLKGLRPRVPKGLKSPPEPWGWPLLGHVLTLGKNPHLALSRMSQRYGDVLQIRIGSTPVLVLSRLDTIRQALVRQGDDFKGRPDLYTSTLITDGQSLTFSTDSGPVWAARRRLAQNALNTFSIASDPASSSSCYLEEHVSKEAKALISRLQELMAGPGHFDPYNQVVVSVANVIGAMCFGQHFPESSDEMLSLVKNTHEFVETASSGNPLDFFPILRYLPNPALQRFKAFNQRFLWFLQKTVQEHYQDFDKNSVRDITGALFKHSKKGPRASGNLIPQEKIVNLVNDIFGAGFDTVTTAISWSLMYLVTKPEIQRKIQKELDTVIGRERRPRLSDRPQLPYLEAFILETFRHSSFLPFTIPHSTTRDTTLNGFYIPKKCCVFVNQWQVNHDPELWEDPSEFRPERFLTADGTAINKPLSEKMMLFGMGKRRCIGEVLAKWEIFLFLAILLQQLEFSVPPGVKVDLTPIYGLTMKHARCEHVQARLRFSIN

[26] = target: Cytochrome P450 2C19 (Homo sapiens, UniProt P33261); experiment: Inhibition of human CYP2C19 after 10 mins; assay type: ADME; in short: as §1
[27] = test system: Rattus norvegicus; experiment: Ex vivo SERT occupancy in Sprague-Dawley rat cortex at 20 mg/kg, po after 1 hr by autoradiography; assay type: functional; in short: as §3
[28] = target: T4, Sodium-dependent dopamine transporter (Homo sapiens, UniProt Q01959); experiment: Displacement of [3H]WIN-35428 from human recombinant DAT by SPA; in short: as §2
[29] = target: Sodium-dependent noradrenaline transporter (Mus musculus, UniProt O55192); experiment: Displacement of [3H]nisoxetine from NET in mouse brain; assay type: tissue-based
[30] = target: T4, Sodium-dependent dopamine transporter; experiment: Displacement of [N-methyl-3H]WIN-35428 from human recombinant DAT expressed in pig LLCPK cells after 2 hrs by liquid scintillation counting; assay type: cell-based
[31] = target: T2, Sodium-dependent noradrenaline transporter; experiment: Inhibition of [3H]noradrenalin reuptake at human NET expressed in pig LLCPK cells after 1 hr; assay type: cell-based; in short: as §4
[32] = test system: Rattus norvegicus; experiment: Ex vivo SERT occupancy in Sprague-Dawley rat superior coulliculus at 10 mg/kg, po […] by autoradiography; assay type: functional
[33] = target: Sodium-dependent serotonin transporter (Rattus norvegicus, UniProt P31652); experiment: Displacement of [3H]-citalopram from SERT in rat cortex after 2 hrs by liquid scintillation counting
[34] = target: T4, Sodium-dependent dopamine transporter; experiment: Inhibition of [3H]dopamine reuptake at human DAT expressed in pig LLCPK cells after 1 hr; assay type: cell-based; in short: as §4
[35] = target: T2, Sodium-dependent noradrenaline transporter; experiment: Displacement of [N-methyl-3H]nisoxetine from human recombinant NET expressed in pig LLCPK cells after 2 hrs by liquid scintillation counting; assay type: cell-based
[36] = test system: Rattus norvegicus; experiment: Ex vivo SERT occupancy in Sprague-Dawley rat cortex at 3 mg/kg, po after 1 hr by autoradiography; assay type: functional; in short: as §3

T1 sequence (P31645 whole entry): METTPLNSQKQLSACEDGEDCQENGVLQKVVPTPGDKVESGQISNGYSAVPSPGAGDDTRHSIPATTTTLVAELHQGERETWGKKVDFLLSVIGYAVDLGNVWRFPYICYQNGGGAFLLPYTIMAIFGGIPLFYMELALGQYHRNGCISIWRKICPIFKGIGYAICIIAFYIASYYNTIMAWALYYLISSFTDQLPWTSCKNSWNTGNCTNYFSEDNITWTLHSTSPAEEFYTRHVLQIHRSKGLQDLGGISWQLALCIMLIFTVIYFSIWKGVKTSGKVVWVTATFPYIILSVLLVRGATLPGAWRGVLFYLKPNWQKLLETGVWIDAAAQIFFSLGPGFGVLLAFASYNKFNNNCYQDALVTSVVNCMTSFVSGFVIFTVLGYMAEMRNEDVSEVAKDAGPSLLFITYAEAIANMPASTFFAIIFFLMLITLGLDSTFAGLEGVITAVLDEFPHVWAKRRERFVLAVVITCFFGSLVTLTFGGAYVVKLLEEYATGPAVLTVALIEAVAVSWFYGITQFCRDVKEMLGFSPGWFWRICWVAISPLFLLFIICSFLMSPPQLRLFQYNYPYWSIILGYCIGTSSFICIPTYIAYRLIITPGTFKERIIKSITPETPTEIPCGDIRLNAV
T4 sequence (Q01959 whole entry): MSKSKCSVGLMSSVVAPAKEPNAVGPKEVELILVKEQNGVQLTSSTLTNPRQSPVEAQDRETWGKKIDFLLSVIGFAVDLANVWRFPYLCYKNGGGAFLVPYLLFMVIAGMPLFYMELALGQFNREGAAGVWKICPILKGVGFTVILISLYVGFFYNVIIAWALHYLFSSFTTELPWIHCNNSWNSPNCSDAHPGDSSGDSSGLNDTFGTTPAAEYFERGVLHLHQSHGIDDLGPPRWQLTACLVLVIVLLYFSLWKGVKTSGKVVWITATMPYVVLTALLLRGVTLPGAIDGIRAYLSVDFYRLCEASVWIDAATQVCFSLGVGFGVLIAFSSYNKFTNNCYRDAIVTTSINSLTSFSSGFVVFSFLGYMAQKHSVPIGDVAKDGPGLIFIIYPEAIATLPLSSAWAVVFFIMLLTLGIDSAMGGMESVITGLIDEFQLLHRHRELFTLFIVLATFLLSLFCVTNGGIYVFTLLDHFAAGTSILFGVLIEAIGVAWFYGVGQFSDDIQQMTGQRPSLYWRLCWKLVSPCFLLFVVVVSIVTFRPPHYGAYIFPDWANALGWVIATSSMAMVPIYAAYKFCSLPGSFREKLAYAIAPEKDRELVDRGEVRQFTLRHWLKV
T2 sequence (P23975 whole entry): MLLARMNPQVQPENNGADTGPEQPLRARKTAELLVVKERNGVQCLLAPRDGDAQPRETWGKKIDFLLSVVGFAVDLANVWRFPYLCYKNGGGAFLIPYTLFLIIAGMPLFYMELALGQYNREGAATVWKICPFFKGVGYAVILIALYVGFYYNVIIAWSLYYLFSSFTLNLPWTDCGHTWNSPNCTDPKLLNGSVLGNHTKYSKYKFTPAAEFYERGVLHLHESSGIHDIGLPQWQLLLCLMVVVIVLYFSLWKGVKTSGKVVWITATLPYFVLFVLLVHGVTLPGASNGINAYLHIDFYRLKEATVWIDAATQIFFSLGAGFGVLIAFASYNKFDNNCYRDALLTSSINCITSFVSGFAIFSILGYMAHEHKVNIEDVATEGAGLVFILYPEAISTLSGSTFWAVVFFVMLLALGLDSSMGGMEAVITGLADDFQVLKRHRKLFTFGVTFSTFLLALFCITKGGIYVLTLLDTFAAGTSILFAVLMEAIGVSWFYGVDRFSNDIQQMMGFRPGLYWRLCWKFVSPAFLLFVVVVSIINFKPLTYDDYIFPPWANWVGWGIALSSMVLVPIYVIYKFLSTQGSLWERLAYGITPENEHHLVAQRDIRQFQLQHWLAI
Chain of Transporter (Q63380 whole entry): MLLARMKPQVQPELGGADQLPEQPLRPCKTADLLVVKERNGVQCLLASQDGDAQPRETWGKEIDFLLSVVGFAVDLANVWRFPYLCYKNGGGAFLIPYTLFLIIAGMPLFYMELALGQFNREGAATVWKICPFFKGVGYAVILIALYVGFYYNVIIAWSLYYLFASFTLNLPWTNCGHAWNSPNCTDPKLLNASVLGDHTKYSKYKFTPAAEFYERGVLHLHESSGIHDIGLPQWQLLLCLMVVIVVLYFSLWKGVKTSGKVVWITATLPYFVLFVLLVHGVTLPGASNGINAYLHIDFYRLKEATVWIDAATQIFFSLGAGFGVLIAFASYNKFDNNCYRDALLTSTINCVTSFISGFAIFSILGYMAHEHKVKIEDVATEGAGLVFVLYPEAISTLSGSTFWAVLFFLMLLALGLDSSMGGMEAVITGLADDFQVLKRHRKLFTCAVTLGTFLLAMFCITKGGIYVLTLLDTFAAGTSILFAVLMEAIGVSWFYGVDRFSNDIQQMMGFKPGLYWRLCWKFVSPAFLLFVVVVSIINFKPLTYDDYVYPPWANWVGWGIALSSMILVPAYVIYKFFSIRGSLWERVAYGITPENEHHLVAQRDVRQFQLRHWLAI
Chain of Sodium-dependent serotonin transporter (Mus musculus, UniProt Q60857) (Q60857 whole entry): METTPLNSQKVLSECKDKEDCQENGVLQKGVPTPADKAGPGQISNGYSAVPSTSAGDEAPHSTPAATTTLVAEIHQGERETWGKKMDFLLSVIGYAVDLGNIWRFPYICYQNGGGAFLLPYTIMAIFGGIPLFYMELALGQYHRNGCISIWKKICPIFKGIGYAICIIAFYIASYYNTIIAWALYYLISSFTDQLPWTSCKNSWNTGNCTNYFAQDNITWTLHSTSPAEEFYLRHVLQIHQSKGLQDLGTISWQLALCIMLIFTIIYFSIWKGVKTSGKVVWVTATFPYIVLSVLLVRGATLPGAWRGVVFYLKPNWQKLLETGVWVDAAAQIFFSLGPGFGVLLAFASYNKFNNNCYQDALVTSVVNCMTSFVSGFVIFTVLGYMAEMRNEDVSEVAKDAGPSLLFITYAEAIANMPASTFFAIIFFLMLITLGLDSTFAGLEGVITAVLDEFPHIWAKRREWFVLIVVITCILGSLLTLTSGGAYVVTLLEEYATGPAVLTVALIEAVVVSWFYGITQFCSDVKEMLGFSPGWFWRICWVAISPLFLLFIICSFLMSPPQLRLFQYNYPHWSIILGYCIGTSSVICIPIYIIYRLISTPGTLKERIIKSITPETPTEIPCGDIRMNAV
Chain of Cytochrome P450 3A4 (P08684 whole entry): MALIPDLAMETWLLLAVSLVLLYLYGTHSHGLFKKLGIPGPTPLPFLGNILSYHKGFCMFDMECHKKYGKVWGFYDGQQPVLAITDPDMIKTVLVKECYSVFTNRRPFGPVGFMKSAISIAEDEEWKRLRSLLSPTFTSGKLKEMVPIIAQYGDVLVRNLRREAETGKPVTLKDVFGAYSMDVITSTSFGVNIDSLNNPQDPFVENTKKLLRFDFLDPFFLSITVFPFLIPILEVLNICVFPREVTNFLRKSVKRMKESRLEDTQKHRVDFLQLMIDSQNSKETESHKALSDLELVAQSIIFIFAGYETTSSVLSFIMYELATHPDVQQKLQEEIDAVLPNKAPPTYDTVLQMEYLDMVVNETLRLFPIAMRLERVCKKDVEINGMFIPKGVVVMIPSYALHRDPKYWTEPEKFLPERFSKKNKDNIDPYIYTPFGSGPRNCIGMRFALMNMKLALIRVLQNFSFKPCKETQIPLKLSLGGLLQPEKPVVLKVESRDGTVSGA
Chain of Sodium-dependent dopamine transporter (Rattus norvegicus, UniProt P23977) (P23977 whole entry): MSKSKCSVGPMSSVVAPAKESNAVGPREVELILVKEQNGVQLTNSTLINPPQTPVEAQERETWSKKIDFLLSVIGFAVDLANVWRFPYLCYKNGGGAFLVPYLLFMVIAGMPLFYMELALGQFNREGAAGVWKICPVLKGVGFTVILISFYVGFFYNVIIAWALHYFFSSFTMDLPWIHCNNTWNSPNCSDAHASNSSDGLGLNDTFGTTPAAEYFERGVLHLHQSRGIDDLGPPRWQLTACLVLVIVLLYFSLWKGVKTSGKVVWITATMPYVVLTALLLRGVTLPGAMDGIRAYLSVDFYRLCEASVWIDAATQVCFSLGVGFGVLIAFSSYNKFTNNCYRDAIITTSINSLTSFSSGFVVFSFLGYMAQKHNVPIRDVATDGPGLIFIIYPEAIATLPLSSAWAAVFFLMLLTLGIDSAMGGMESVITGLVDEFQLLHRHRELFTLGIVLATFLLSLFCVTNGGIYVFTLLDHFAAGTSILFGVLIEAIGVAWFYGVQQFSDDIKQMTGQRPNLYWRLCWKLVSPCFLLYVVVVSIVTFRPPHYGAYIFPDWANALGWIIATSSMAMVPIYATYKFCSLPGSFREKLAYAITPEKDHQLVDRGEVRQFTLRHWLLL
Chain of Sodium-dependent noradrenaline transporter (Mus musculus, UniProt O55192) (O55192 whole entry): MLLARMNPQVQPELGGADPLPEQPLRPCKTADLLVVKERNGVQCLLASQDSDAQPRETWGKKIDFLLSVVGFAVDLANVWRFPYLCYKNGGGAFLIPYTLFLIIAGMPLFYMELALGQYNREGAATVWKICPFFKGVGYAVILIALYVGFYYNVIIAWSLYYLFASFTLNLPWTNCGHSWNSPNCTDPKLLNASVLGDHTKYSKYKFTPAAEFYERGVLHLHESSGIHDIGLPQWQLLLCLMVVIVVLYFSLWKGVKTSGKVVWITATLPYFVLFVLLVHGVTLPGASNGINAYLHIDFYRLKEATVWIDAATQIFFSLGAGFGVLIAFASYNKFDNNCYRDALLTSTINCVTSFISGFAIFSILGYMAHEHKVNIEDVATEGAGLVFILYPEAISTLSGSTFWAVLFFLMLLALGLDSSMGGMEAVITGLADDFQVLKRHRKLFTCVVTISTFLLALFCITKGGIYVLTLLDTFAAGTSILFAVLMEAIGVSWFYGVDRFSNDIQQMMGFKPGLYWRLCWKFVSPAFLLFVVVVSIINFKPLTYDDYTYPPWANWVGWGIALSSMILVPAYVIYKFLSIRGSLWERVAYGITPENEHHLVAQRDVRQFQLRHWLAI
Chain of Sodium-dependent dopamine transporter (Mus musculus, UniProt Q61327) (Q61327 whole entry): as the sequence (P23977 whole entry) above, with S21P, A57V, A194S, H600R, L619V counted along it

In the case of `COC[C@@]12CNCC[C@]1(c1ccc(Cl)c(Cl)c1)C2` (relative stereo; 17) [GSK1360707], the Activity [1] is reported as “>=95%”, the clearance [2] is reported as 48 mL/min and the half-life [3] is reported as 102 min. The Ki [4] was 1.58 nM, the IC50 [5] was 10 µM and the Ki [6] was 1.05 nM. The Activity [7] was “>=95%”, the Activity [8] was “>=95%” and the Ki [9] was 10 nM. For the same compound, the Kp [10] was 6.3, the Activity [11] was 4.6% and the Activity [12] was 87.92%. The Activity [13] was 58.2%, the Ki [14] was 0.631 nM and the IC50 [15] was 3.98 nM. It also gave a Ki [16] of 2.51 nM, a Ki [17] of 10 nM and a bioavailability [18] of 54%. The Activity [19] was 12.6%, the Ki [20] was 12 nM and the Activity [21] was 36.3%. It also gave an IC50 [22] of 3 µM, a Vd [23] of 5.8 L/kg and an IC50 [24] of 10 µM. The IC50 [25] was 10 µM, the IC50 [26] was 10 µM and the Activity [27] was 98.2%. It also gave a Ki [28] of 12 nM, a Ki [29] of 1.58 nM and a Ki [30] of 10 nM. The IC50 [31] was 2 nM, the Activity [32] was “>=95%” and the Ki [33] was 1.26 nM. The IC50 [34] was 2 nM, the Ki [35] was 7.94 nM and the Activity [36] was 82.8%.
